Bioassay records as filed in PubChem BioAssay.
This is a sample that favours compounds with a hit; in the whole collection about 11% have one here.
Diaphorase inh: counter-screen for diaphorase-based assays: diaphorase inhibitors and chemical oxidizers; diaphorase resazurin-to-resorufin fluorescence, NADH, 16 min; bacterial (C. kluyveri) enzyme, not human; inhibition, % at 20 µM; 190,000 compounds, 0.69% hits; AID 1217;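 active = primary screen inhibition at 20 µM above a set limit, cut at about 50% in these data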
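material = Clostridium kluyveri diaphorase enzyme | amount = 0.14 U/mL diaphorase, enzyme working solution | schedule = incubation 16 min, room temperature | detection = fluorescence of resorufin formed from resazurin, Ex 544/Em 590 nm | benchmarks = positive control minus NADH, DMSO neutral control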
WT yeast gro inh: growth inhibition of WT yeast, mitochondrial fusion screen; inhibition, % at 10 µM; AID 1362; mitochondrial fusion phenotypic screen, WT strain; 190,000 compounds, 2.1% hits; in the data active = inhibition above about 58%; tested in S. cerevisiae
Lmaj promast: reduces viability of Leishmania major promastigotes. resazurin fluorescence viability. AID 1063. 200,000 compounds, 9% hits. inhibition, % at 10 µM;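 note: promastigotes grown with compound for 44 hours at 28 °C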
Diaphorase act: diaphorase activation or chemical reduction counter-screen; Diaphorase/resazurin coupled assay, resorufin fluorescence, 16 min; hits give high values; 1 = vehicle wells, 0 = NADH-free wells; activation factor at 20 µM; 190,000 compounds, 0.005% hits;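 active = diaphorase activity raised at least twofold by the compound at 20 µM; inactive = activation factor below 2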
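Material: bacterial diaphorase enzyme (C. kluyveri); amount: enzyme 0.07 U/mL final; reagent: NADH substrate 0.114 mM plus resazurin dye 0.1 mM, final; doses: single compound dose of 20 µM, 1% DMSO final; timing: 16 min enzyme reaction, ambient temperature; measured by: fluorescence of resorufin, 544 nm excitation, 590 nm emission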
G6PDH counter: inhibits Leuconostoc G6PDH, flagging false hits in G6PDH-based assays. Purified L. mesenteroides G6PDH, diaphorase/resazurin coupled fluorescence, 45 min. inhibition, % at 5 µM. 200,000 compounds, 0.12% hits. AID 1020
Each line names hits and unclear results; the compound was inactive in the other large screens. Cut-off read from the data, not from the text of the source, unless noted: active = inhibition above about 50%; inactive = the rest.

Cc1ccc(CN(Cc2ccco2)C(=S)NCC(=O)NCc2cccnc2)cc1	none
CCN(CC)C(=O)NC1CC(=O)N(c2ccc(OC)cc2)C1 (configuration not stated)	none
O=S(=O)(c1ccc2c(c1)OCCO2)N1CCC(n2cnc3cc(F)ccc32)CC1	Lmaj promast 68.7
COCCN(C(=S)Nc1c(C)cc(C)cc1C)C(C)c1cccs1 (configuration not stated)	WT yeast gro inh 65.2, Lmaj promast 97.9
COc1ccc(NC(=O)CSc2nnc3ccc(-c4ccncc4)nn23)cc1OC	none
N#C/C(=N\Nc1cccc(Cl)c1)C(=O)c1ccccc1	WT yeast gro inh 72.3
Nc1ccc2c(c1)OC1(CCCC1)O2	Diaphorase inh 52.0
CCCCn1c(SCC(=O)NNC(=O)c2ccco2)nnc1-c1ccco1	none
CN1c2ccccc2C(C)(C)C12C=Cc1cc(O)ccc1O2 (configuration not stated)	Lmaj promast 99
Nn1c(SC/C=C/c2ccccc2)nnc1-c1cccnc1	none
COc1ccc(S(=O)(=O)N(CC(=O)NC2CC2)c2ccc(C)cc2)cc1OC	none
O=C(Cc1ccccc1)N1CCN=C1SCc1ccc([N+](=O)[O-])cc1	Lmaj promast 93
NNc1ccc2nnc(C(F)(F)C(F)(F)C(F)(F)F)n2n1	none
CC1(C(=O)NC(=S)NNC(=O)c2ccncc2)CCCCC1	none
COc1cc(C=C(c2nc3ccccc3s2)c2nc3ccccc3s2)cc(OC)c1O	WT yeast gro inh 74, Lmaj promast 95
CCCCNc1nc2ccccc2n1CC(=O)N1CCc2ccccc2C1	Lmaj promast 69.9
Cc1ccc(NC(=S)N(C)Cc2cn(C)c3ccccc23)cc1	Lmaj promast 63.0
CCc1ccc2nc(SCC(=O)Nc3nnc(C)s3)c(C)cc2c1	none
Cc1ccc(NC(=O)CSc2ncn(-c3ccccc3)n2)cc1C	Lmaj promast 97.4
CCOC(=O)c1c(NC(=O)CN2CCCc3ccccc32)sc(C(C)=O)c1C	none
S=C(Nc1ccc(Oc2ccccc2)cc1)NC1CCCC1	WT yeast gro inh 62
O=C(Nc1cccc(C(F)(F)F)c1)c1ccco1	none
S=C(NCc1ccc(Cl)cc1Cl)NC1CCCCC1	WT yeast gro inh 83.4
CC(=O)NCCOc1nc(N2CCCCC2)nc(N2CCCCC2)n1	Lmaj promast 96
CN(C)N1C(N)=C(C#N)C(c2ccsc2)C2=C1CCCC2=O (configuration not stated)	none
CS(=O)(=O)c1ccc(Sc2nc3ccccc3[nH]2)c([N+](=O)[O-])c1	none
COc1cc(OC)c(NC(=O)CCCn2c(=O)oc3ccccc32)cc1Cl	none
CC(C)Nc1nc(NC(C)C)nc(OCCOC(=O)Nc2ccccc2)n1	none
O=C(Nc1nc2ccccc2s1)C1CCCN1S(=O)(=O)c1ccc(Cl)cc1 (configuration not stated)	Lmaj promast 99.3 (no result: WT yeast gro inh)
CS(=O)(=O)c1nc2c(cc1C#N)CCCC2	none
CCc1ccc(N(CC(=O)NCc2ccc(F)cc2)C(=O)c2csnn2)cc1	none
CCn1cc(C(=O)OCC(=O)c2cc(C)n(-c3cccc(C(F)(F)F)c3)c2C)c(=O)c2ccc(C)nc21	WT yeast gro inh 68.2
CCN1CCN(CCNC(=O)CSCc2nc(-c3ccc(OC)c(OC)c3)oc2C)CC1	Lmaj promast 87.6
Cc1ccc(C)c(N2C(=O)c3cc(N4CCOCC4)c([N+](=O)[O-])cc3C2=O)c1	Lmaj promast 55.3
CCCCOc1ccc(CN2CCC(O)CC2)cc1	Lmaj promast 91
CN(CC(=O)O/N=C(\N)c1ccc([N+](=O)[O-])cc1)S(=O)(=O)c1ccc2ccccc2c1	none
Cc1ccc(NC(=O)c2cncc(Br)c2)c(O)c1	none
CC(C)CC(c1nnnn1Cc1ccc2c(c1)OCO2)N1CCC(C(N)=O)CC1 (configuration not stated)	none
COc1cc2cc(C(c3nnnn3C3CCCCC3)N(C)C3CCCCC3)c(=O)[nH]c2cc1OC (configuration not stated)	Lmaj promast 71.8
CC(=O)NNC(=S)NC(=O)c1ccc(C)cc1	none
COc1ccccc1NC(=O)NCCN1C(=O)C2C3C=CC(C3)C2C1=O (configuration not stated)	none
CCc1ccc(N(C2C=CS(=O)(=O)C2)S(=O)(=O)c2ccccc2)cc1 (configuration not stated)	Lmaj promast 59.2
CC(NC(=O)Nc1ccc(Cl)c(Cl)c1)C(c1ccccc1)N1CCOCC1 (configuration not stated)	WT yeast gro inh 75
CCOc1cc(/C=C2/SC(=Nc3ccccc3)N(Cc3cccnc3)C2=O)ccc1OCC#N	none
O=C1N/C(=N\N=C\c2cccnc2)SC1Cc1ccc(SC(F)F)cc1 (configuration not stated)	Lmaj promast 74
CCOC(=O)N1CCN(C(=O)c2ccc(C)c(S(=O)(=O)Nc3ccccc3)c2)CC1	none
O=C(Nc1ccc(Br)cc1Cl)NC1CC1	none
N=C1/C(=C\c2ccc(SCc3ccccc3)o2)C(=O)N=C2SC=NN12	none
COc1ccc(/C=N/NC(C)(C)C)c(OC)c1	none
Cc1cc(C)c2cc(CN(Cc3ccc4c(c3)OCO4)Cc3nnnn3Cc3ccco3)c(=O)[nH]c2c1	none
O=C(Nc1ccc(Cl)cc1)/C(=C/c1cccc(O)c1)c1nc2ccccc2s1	Lmaj promast 100.4
Cc1sc(/N=C/c2ccccc2O)c(C#N)c1C	none (no result: WT yeast gro inh)
O=C(OCCNc1nc(-c2ccccc2)nc2ccccc12)c1ccncc1	Lmaj promast 72
CCNC(=S)Nc1ccc(Cl)c(C(F)(F)F)c1	Lmaj promast 76
CCc1ccc(C(=O)NN(C(=O)c2ccc(CC)cc2)C(C)(C)C)cc1	Lmaj promast 98.0
CC1=CCC2COC(c3ccc[n+](Cc4ccccc4)c3)C1C2 (configuration not stated)	none
COc1ccc(C(=O)Nc2cccc(C(=O)NCc3ccccc3)c2)cc1	none
COc1ccc(C(=O)Nc2ccc(N3CCCC3)cc2)cc1	Lmaj promast 91.9
Cc1[nH]c2ccccc2c1/C=N/NC(=O)C1CC1(c1ccccc1)c1ccccc1 (configuration not stated)	WT yeast gro inh 84, Lmaj promast 99
CN(C(=S)NC1=CCS(=O)(=O)C1)C1CCCCC1	none
O=C(CN1C(=O)c2ccccc2C1=O)Nc1cccc(S(=O)(=O)Nc2ccccc2Cl)c1	none
